Assay results reported in ChEMBL document CHEMBL4364294 (J Med Chem, 2019).

Experiments:
[1] = Intrinsic clearance in human liver microsomes; type: ADME, Microsome; settings: read-out: CLH
[2] = Aqueous solubility of the compound at pH 1; type: physicochemical
[3] = Aqueous solubility of the compound at pH 6.5; type: physicochemical
[4] = Aqueous solubility of the compound at pH 7.4; type: physicochemical
[5] = Stability in human microsomes assessed as parent compound remaining after 90 mins in presence of phase 1 and 2 metabolic cofactors; type: ADME, Microsome; settings: read-out: Stability
[6] = Stability in rat microsomes assessed as parent compound remaining after 90 mins in presence of phase 1 and 2 metabolic cofactors; type: ADME, Microsome; settings: read-out: Stability
[7] = Permeability across apical to basolateral side in human Caco2 cells; type: ADME, cell-based; settings: Caco-2, read-out: permeability
[8] = Permeability across basolateral to apical side in human Caco2 cells; type: ADME, cell-based; settings: Caco-2, read-out: permeability
[9] = Clearance in Sprague-Dawley rat at 10 mg/kg, iv administered as single dose; type: ADME, organism-based; settings: in vivo
Summary of the method: (§1)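 Sprague-Dawley rats were given single doses, intravenous at 10–50 mg/kg or oral at 10, 25 and 50 mg/kg. Plasma PK parameters were CL, AUC0-inf, t1/2, Cmax and %F.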

[10] = Clearance in Sprague-Dawley rat at 25 mg/kg, iv administered as single dose; type: ADME, organism-based; settings: in vivo; summary of the method: as §1
[11] = Clearance in Sprague-Dawley rat at 50 mg/kg, iv administered as single dose; type: ADME, organism-based; settings: in vivo; summary of the method: as §1
[12] = AUC (0 to infinity) in Sprague-Dawley rat at 10 mg/kg, iv administered as single dose; type: ADME, organism-based; set-up: dose 10 mg/kg, time infinity, route intravenous; settings: in vivo; summary of the method: as §1
[13] = AUC (0 to infinity) in Sprague-Dawley rat at 25 mg/kg, iv administered as single dose; type: ADME, organism-based; set-up: dose 25 mg/kg, route intravenous, time infinity; settings: in vivo; summary of the method: as §1
[14] = AUC (0 to infinity) in Sprague-Dawley rat at 50 mg/kg, iv administered as single dose; type: ADME, organism-based; set-up: dose 50 mg/kg, time infinity, route intravenous; settings: in vivo; summary of the method: as §1
[15] = AUC (0 to infinity) in Sprague-Dawley rat at 10 mg/kg, po administered as single dose; type: ADME, organism-based; set-up: dose 10 mg/kg, route oral, time infinity; settings: in vivo; summary of the method: as §1
[16] = AUC (0 to infinity) in Sprague-Dawley rat at 25 mg/kg, po administered as single dose; type: ADME, organism-based; set-up: dose 25 mg/kg, time infinity, route oral; settings: in vivo; summary of the method: as §1
[17] = AUC (0 to infinity) in Sprague-Dawley rat at 50 mg/kg, po administered as single dose; type: ADME, organism-based; set-up: dose 50 mg/kg, route oral, time infinity; settings: in vivo; summary of the method: as §1
[18] = Half life in Sprague-Dawley rat at 10 mg/kg, iv administered as single dose; type: ADME, organism-based; settings: in vivo; summary of the method: as §1
[19] = Half life in Sprague-Dawley rat at 25 mg/kg, iv administered as single dose; type: ADME, organism-based; settings: in vivo
Summary of the method: (§2)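 Sprague-Dawley rats each received one dose of drug, either iv across 10-50 mg/kg or orally at 10, 25 and 50 mg/kg. Plasma pharmacokinetics covered CL, AUC0-inf, t1/2, Cmax and Tmax. Oral bioavailability (%F) was obtained from the oral and iv exposures.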

[20] = Half life in Sprague-Dawley rat at 50 mg/kg, iv administered as single dose; type: ADME, organism-based; settings: in vivo; summary of the method: as §2
[21] = Half life in Sprague-Dawley rat at 10 mg/kg, po administered as single dose; type: ADME, organism-based; settings: in vivo; summary of the method: as §2
[22] = Half life in Sprague-Dawley rat at 25 mg/kg, po administered as single dose; type: ADME, organism-based; settings: in vivo; summary of the method: as §2
[23] = Half life in Sprague-Dawley rat at 50 mg/kg, po administered as single dose; type: ADME, organism-based; settings: in vivo; summary of the method: as §2
[24] = Cmax in Sprague-Dawley rat at 10 mg/kg, po administered as single dose; type: ADME, organism-based; set-up: dose 10 mg/kg, route oral; settings: in vivo; summary of the method: as §1
[25] = Cmax in Sprague-Dawley rat at 25 mg/kg, po administered as single dose; type: ADME, organism-based; set-up: dose 25 mg/kg, route oral; settings: in vivo; summary of the method: as §1
[26] = Cmax in Sprague-Dawley rat at 50 mg/kg, po administered as single dose; type: ADME, organism-based; set-up: dose 50 mg/kg, route oral; settings: in vivo; summary of the method: as §1
[27] = Oral bioavailability in Sprague-Dawley rat at 25 mg/kg administered as single dose; type: ADME, organism-based; settings: in vivo; summary of the method: as §2
[28] = Oral bioavailability in Sprague-Dawley rat at 50 mg/kg administered as single dose; type: ADME, organism-based; settings: in vivo; summary of the method: as §2
[29] = Clearance in C57Bl6 mouse at 10 mg/kg, iv administered as single dose; type: ADME, organism-based; settings: in vivo
Summary of the method: (§3)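 C57Bl/6 mice were given single intravenous or oral doses (oral at 10 and 100 mg/kg). Plasma PK parameters were CL, AUC0-inf, t1/2, Cmax and %F.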

[30] = Clearance in C57Bl6 mouse at 50 mg/kg, iv administered as single dose; type: ADME, organism-based; settings: in vivo; summary of the method: as §3
[31] = AUC (0 to infinity) in C57Bl6 mouse at 10 mg/kg, iv administered as single dose; type: ADME, organism-based; set-up: dose 10 mg/kg, time infinity, route intravenous; settings: in vivo; summary of the method: as §3
[32] = AUC (0 to infinity) in C57Bl6 mouse at 50 mg/kg, iv administered as single dose; type: ADME, organism-based; set-up: dose 50 mg/kg, route intravenous, time infinity; settings: in vivo; summary of the method: as §3
[33] = AUC (0 to infinity) in C57Bl6 mouse at 10 mg/kg, po administered as single dose; type: ADME, organism-based; set-up: dose 10 mg/kg, time infinity, route oral; settings: in vivo; summary of the method: as §3
[34] = AUC (0 to infinity) in C57Bl6 mouse at 100 mg/kg, po administered as single dose; type: ADME, organism-based; set-up: dose 100 mg/kg, time infinity, route oral; settings: in vivo; summary of the method: as §3
[35] = Half life in C57Bl6 mouse at 10 mg/kg, iv administered as single dose; type: ADME, organism-based; settings: in vivo; summary of the method: as §3
[36] = Half life in C57Bl6 mouse at 50 mg/kg, iv administered as single dose; type: ADME, organism-based; settings: in vivo; summary of the method: as §3

predicted hepatic clearance [1]: 8.52 mL/min/kg
solubility [2]: > 200 µM
solubility [3]: > 200 µM
solubility [4]: > 200 µM
remaining at […] [5]: > 85%
remaining at […] [6]: > 85%
Papp A→B [7]: 22.7 ×10⁻⁶ cm/s
Papp B→A [8]: 35 ×10⁻⁶ cm/s
clearance [9]: 44.6 mL/min/kg
clearance [10]: 32 mL/min/kg
clearance [11]: 23.2 mL/min/kg
AUC(0-inf) [12]: 3930 ng·h/mL
AUC(0-inf) [13]: 13400 ng·h/mL
AUC(0-inf) [14]: 35000 ng·h/mL
AUC(0-inf) [15]: 1630 ng·h/mL
AUC(0-inf) [16]: 7980 ng·h/mL
AUC(0-inf) [17]: 15400 ng·h/mL
half-life [18]: 1.44 h
half-life [19]: 1.25 h
half-life [20]: 1 h
half-life [21]: 1.05 h
half-life [22]: 1.15 h
half-life [23]: 1.06 h
Cmax [24]: 1560 ng/mL
Cmax [25]: 6420 ng/mL
Cmax [26]: 10000 ng/mL
bioavailability [27]: 60.4%
bioavailability [28]: 44.1%
clearance [29]: 27.5 mL/min/kg
clearance [30]: 25 mL/min/kg
AUC(0-inf) [31]: 6130 ng·h/mL
AUC(0-inf) [32]: 34600 ng·h/mL
AUC(0-inf) [33]: 3780 ng·h/mL
AUC(0-inf) [34]: 60200 ng·h/mL
half-life [35]: 3.9 h
half-life [36]: 3 h
SMILES: O[C@H](C[C@H]1c2c(F)cccc2-c2cncn21)[C@H]1CC[C@H](O)CC1 [NAVOXIMOD]
